Published values collected from several papers.
Lines come from different studies, so protocols differ. Converted amounts (≈) assume the structure as drawn.

The MIC of O=C(O)c1cn(C2CC2)c2cc(N3CCNCC3)c(F)cc2c1=O is reported as 0.0156 µg/mL (≈ 0.0471 µM) (Salmonella enterica; microbial growth; ENTERITIDIS; 20 h, pH 7.2).
For O=c1cc(-c2ccc(O)cc2)oc2cc(O)cc(O)c12, the inhibition was 82.6% (Helicobacter pylori; microbial growth, broth dilution; 0.98 µg/mL).
O=C1NC(=S)N/C1=C\c1ccc(-c2ccc(N(c3ccccc3)c3ccccc3)cc2)cc1 gave an MBC of > 1000 µg/mL (Bacillus cereus; microbial killing, broth dilution; ATCC10876).
The inhibition of C=C[C@@]1(C)C=C2CC[C@@H]3[C@](C)(CCC[C@@]3(C)C(=O)O)[C@H]2CC1 is reported as 86.3% (Helicobacter pylori; microbial growth, broth dilution; 15.63 µg/mL).
The MIC of CN(C)[C@@H]1C(O)=C(C(N)=O)C(=O)[C@@]2(O)C(O)=C3C(=O)c4c(O)cccc4[C@@](C)(O)[C@H]3C[C@@H]12 is reported as 1 µg/mL (≈ 2.25 µM) (Salmonella enterica; microbial growth; F98, TYPHIMURIUM; 20 h, pH 7).
With COC(=O)c1ccc(O)cc1 the inhibition was 100% (Helicobacter pylori; microbial growth, broth dilution; 15.63 µg/mL).
CS(=O)(=O)c1ccc([C@@H](O)[C@@H](CF)NC(=O)C(Cl)Cl)cc1 has an MIC of 4 µg/mL (≈ 11.2 µM) (Salmonella enterica; microbial growth; ENTERITIDIS; 20 h, pH 7).
With O=C(O)CN1C(=O)/C(=C/c2c3ccccc3c(-c3ccc(N(c4ccccc4)c4ccccc4)cc3)c3ccccc23)SC1=S the MIC was > 1000 µg/mL (Bacillus cereus; microbial growth, broth dilution; ATCC10876).
CO/N=C(\C(=O)N[C@@H]1C(=O)N2C(C(=O)O)=C(CSc3nc(=O)c(=O)[nH]n3C)CS[C@H]12)c1csc(N)n1 has an MIC of 0.0625 µg/mL (≈ 0.113 µM) (Salmonella enterica; microbial growth; ENTERITIDIS; 20 h, pH 7).
For CC1(C)S[C@@H]2[C@H](NC(=O)[C@H](N)c3ccccc3)C(=O)N2[C@H]1C(=O)O, the inhibition was 100% (Salmonella enterica; microbial growth, agar dilution; ATCC13311 TYPHIMURIUM; 26.93 µM).
For Cc1cc(NS(=O)(=O)c2ccc(N)cc2)no1, the MIC was 64 µg/mL (≈ 253 µM) (Salmonella enterica; microbial growth; ENTERITIDIS; 20 h, pH 7).
O=C(O)CN1C(=O)/C(=C/c2ccc(-c3ccc(N(c4ccccc4)c4ccccc4)cc3)cc2)SC1=S gave an MBC of 31.3 µg/mL (≈ 59.9 µM) (Bacillus cereus; microbial killing, broth dilution; ATCC10876).
For O=C(N[C@H](CO)[C@H](O)c1ccc([N+](=O)[O-])cc1)C(Cl)Cl, the MIC was 2 µg/mL (≈ 6.19 µM) (Salmonella enterica; microbial growth; 20 h, pH 5.5).
The MBC of CNC1=C([N+](=O)[O-])C2(C(=O)Nc3ccccc32)C2=C(O1)C(=O)c1ccccc1C2=O (stereo not shown) is reported as ≤ 1000 µg/mL (Salmonella enterica; microbial killing; TYPHIMURIUM).
With O=C(O)CN1C(=O)/C(=C/c2ccc(-c3ccc(N(c4ccccc4)c4ccccc4)cc3)c3ccccc23)SC1=S the MIC was 1000 µg/mL (≈ 1750 µM) (Bacillus cereus; microbial growth, broth dilution; ATCC10876).
For O=C(N[C@H](CO)[C@H](O)c1ccc([N+](=O)[O-])cc1)C(Cl)Cl, the MIC90 was 0.98 µg/mL (≈ 3.03 µM) (Salmonella enterica; microbial growth; ATCC13311 TYPHIMURIUM).
[H]/N=C(/N)N[C@H]1[C@H](O)[C@@H](O)[C@H](O[C@@H]2O[C@@H](C)[C@](O)(C=O)[C@H]2O[C@@H]2O[C@@H](CO)[C@H](O)[C@@H](O)[C@@H]2NC)[C@@H](N/C(N)=N\[H])[C@@H]1O gave an MIC of 64 µg/mL (≈ 110 µM) (Salmonella enterica; microbial growth; 20 h, pH 7).
O=C1NC(=S)S/C1=C\c1c2ccccc2c(-c2ccc(N(c3ccccc3)c3ccccc3)cc2)c2ccccc12 gave an MBC of > 1000 µg/mL (Bacillus cereus; microbial killing, broth dilution; ATCC10876).
For O=c1cc(-c2ccc(O)c(O)c2)oc2cc(O)cc(O)c12, the inhibition was 100% (Helicobacter pylori; microbial growth, broth dilution; 31.25 µg/mL).
For COc1cc(Cc2cnc(N)nc2N)cc(OC)c1OC, the MIC was 0.25 µg/mL (≈ 0.861 µM) (Salmonella enterica; microbial growth; F98, TYPHIMURIUM; 20 h, pH 7.2).
O=C1NC(=S)N/C1=C\c1c2ccccc2c(-c2ccc(N(c3ccccc3)c3ccccc3)cc2)c2ccccc12 gave an MBC of > 1000 µg/mL (Bacillus cereus; microbial killing, broth dilution; ATCC10876).
The inhibition of CC[C@H]1OC(=O)[C@H](C)[C@@H](O[C@H]2C[C@@](C)(OC)[C@@H](O)[C@H](C)O2)[C@H](C)[C@@H](O[C@@H]2O[C@H](C)C[C@H](N(C)C)[C@H]2O)[C@](C)(OC)C[C@@H](C)C(=O)[C@H](C)[C@@H](O)[C@]1(C)O is reported as 100% (Helicobacter pylori; microbial growth, broth dilution; 62.5 µg/mL).
The MBC of O=C(O)CN1C(=O)/C(=C/c2ccc(-c3ccc(N(c4ccccc4)c4ccccc4)cc3)c3ccccc23)NC1=S is reported as > 1000 µg/mL (Bacillus cereus; microbial killing, broth dilution; ATCC10876).
O=C(N/N=C/c1ccc([N+](=O)[O-])o1)c1ccc(O)cc1 gave an MIC90 of 0.98 µg/mL (≈ 3.56 µM) (Salmonella enterica; microbial growth; ATCC13311 TYPHIMURIUM).
With COc1ccc(-c2cc(=O)c3c(O)cc(O[C@@H]4O[C@H](CO)[C@@H](O)[C@H](O)[C@H]4O)cc3o2)cc1O the inhibition was 100% (Helicobacter pylori; microbial growth, broth dilution; 62.5 µg/mL).
